{"source": "ChEMBL document CHEMBL1133213", "about": "“Synthesis, molecular modeling and preliminary biological evaluation of 1-amino-3-phosphono-3-cyclopentene-1-carboxylic acid and 1-amino-3-phosphono-2-cyclopentene-1-carboxylic acid, two novel agonists of metabotropic glutamate receptors of group III” (Bioorg Med Chem Lett, 2000)", "key": {"[1]": {"target": "T1, Metabotropic glutamate receptor 4 (Homo sapiens, UniProt Q14833)", "T1 sequence (Q14833 whole entry)": "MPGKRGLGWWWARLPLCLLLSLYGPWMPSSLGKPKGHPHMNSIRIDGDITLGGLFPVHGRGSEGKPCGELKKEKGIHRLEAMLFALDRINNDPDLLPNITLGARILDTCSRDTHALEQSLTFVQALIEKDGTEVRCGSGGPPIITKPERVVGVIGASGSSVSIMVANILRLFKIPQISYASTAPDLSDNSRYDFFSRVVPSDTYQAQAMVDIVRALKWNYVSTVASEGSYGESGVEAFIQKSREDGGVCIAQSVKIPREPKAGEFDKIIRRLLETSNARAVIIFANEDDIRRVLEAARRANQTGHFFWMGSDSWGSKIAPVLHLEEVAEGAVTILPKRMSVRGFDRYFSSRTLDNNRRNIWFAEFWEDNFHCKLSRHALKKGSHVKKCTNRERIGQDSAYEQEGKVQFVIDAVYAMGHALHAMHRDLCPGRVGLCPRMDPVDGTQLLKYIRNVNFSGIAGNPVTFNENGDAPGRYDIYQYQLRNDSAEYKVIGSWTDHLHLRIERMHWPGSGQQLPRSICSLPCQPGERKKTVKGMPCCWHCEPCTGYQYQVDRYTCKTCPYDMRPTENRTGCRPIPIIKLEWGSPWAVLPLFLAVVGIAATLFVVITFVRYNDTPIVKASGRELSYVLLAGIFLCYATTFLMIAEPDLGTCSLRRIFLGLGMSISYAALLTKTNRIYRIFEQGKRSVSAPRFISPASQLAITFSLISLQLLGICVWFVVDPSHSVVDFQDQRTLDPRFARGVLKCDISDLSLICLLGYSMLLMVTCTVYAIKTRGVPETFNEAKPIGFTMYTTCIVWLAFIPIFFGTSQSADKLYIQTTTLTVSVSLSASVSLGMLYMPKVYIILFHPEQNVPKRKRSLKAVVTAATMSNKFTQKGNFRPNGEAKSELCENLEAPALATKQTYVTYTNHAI", "test": "Agonistic activity at Metabotropic glutamate receptor 4 expressed in mammalian cells by GTPgammaS binding assay", "assay_type": "cell-based", "outline": "(§1)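 [35S]-GTPγS binding to membranes prepared from CHO cells expressing human mGlu4a. Stimulation is normalised to that given by 1 mM L-Glu. Points are mean ± SEM of three determinations from one experiment.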"}, "[2]": {"target": "T2, Metabotropic glutamate receptor 2 (Homo sapiens, UniProt Q14416)", "T2 sequence (Q14416 whole entry)": "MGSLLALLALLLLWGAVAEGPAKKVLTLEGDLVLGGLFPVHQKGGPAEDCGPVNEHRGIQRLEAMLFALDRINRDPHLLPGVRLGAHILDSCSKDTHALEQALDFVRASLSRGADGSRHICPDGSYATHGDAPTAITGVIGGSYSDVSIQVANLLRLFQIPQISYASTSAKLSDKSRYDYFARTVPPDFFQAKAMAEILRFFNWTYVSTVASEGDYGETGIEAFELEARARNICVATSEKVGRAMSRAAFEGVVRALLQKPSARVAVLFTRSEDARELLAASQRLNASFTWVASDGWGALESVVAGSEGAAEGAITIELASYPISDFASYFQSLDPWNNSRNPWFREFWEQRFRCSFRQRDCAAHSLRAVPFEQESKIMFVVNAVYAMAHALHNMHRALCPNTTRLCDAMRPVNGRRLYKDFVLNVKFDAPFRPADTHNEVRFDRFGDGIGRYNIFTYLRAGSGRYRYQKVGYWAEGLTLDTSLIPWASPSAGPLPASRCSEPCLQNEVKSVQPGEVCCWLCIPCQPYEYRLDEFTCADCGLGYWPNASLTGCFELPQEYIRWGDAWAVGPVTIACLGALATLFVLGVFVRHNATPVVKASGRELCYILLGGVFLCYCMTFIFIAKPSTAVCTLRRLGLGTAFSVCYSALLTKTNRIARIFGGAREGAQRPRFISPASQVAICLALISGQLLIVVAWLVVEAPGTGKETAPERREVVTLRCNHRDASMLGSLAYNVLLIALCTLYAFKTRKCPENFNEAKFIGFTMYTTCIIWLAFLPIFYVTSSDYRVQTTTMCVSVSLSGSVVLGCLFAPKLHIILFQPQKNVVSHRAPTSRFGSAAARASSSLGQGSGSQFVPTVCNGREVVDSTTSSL", "test": "Agonistic activity on Human mGlu2 receptor expressed in recombinant mammalian cells by GTPgammaS binding assay", "assay_type": "cell-based", "outline": "(§2)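 [35S]-GTPγS binding assay in a CHO cell line expressing human mGlu2.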"}, "[3]": {"target": "T1, Metabotropic glutamate receptor 4", "test": "Inhibition of forskolin-stimulated cAMP accumulation in CHO cells expressing hmGlu4a", "assay_type": "functional, cell-based"}, "[4]": {"target": "T1, Metabotropic glutamate receptor 4", "test": "Inhibitory concentration on Human mGlu4 receptor expressed in recombinant mammalian cells by GTPgammaS binding assay", "assay_type": "cell-based"}, "[5]": {"target": "T1, Metabotropic glutamate receptor 4", "test": "Agonistic activity on Human mGlu4a receptor expressed in recombinant mammalian cells by GTPgammaS binding assay; Partial agonist", "assay_type": "cell-based", "outline": "as §1"}, "[6]": {"target": "T2, Metabotropic glutamate receptor 2", "test": "Inhibitory concentration on Human mGlu2 receptor expressed in recombinant mammalian cells by GTPgammaS binding assay", "assay_type": "cell-based", "outline": "as §2"}, "[7]": {"target": "T1, Metabotropic glutamate receptor 4", "test": "Agonistic activity on Human mGlu4a receptor expressed in recombinant mammalian cells by GTPgammaS binding assay", "assay_type": "cell-based", "outline": "as §1"}, "[8]": {"target": "T2, Metabotropic glutamate receptor 2", "test": "Agonistic activity on Human Metabotropic glutamate receptor 2 expressed in recombinant mammalian cells by GTPgammaS binding assay", "assay_type": "cell-based", "outline": "as §2"}, "[9]": {"target": "T2, Metabotropic glutamate receptor 2", "test": "Inhibitory concentration on Human Metabotropic glutamate receptor 2 expressed in recombinant mammalian cells by GTPgammaS binding assay", "assay_type": "cell-based", "outline": "as §2"}, "[10]": {"target": "T1, Metabotropic glutamate receptor 4", "test": "Inhibition of forskolin-stimulated cAMP accumulation in CHO cells expressing hmGlu4a; No full inhibition", "assay_type": "functional, cell-based"}}, "data": [{"smiles": "N[C@]1(C(=O)O)C[C@@H]1CP(=O)(O)O", "values": [{"measurement": "EC50", "setting": "[1]", "result": 0.58, "unit": "µM"}]}, {"smiles": "N[C@@H](CCP(=O)(O)O)C(=O)O", "values": [{"measurement": "EC50", "setting": "[1]", "result": 0.5, "unit": "µM"}]}, {"smiles": "N[C@@]1(C(=O)O)CC[C@H](P(=O)(O)O)C1", "values": [{"measurement": "EC50", "setting": "[1]", "result": 86, "unit": "µM"}]}, {"smiles": "N[C@@H](COP(=O)(O)O)C(=O)O", "note": "[DEXFOSFOSERINE]", "values": [{"measurement": "EC50", "setting": "[1]", "result": 1, "unit": "µM"}]}, {"smiles": "NC(C(=O)O)c1ccc(P(=O)(O)O)cc1", "note": "(stereo unspecified)", "values": [{"measurement": "EC50", "setting": "[1]", "result": 4.7, "unit": "µM"}]}, {"smiles": "N[C@]1(C(=O)O)C[C@H]1CP(=O)(O)O", "values": [{"measurement": "EC50", "setting": "[1]", "result": 7.9, "unit": "µM"}]}, {"smiles": "NC1(C(=O)O)C[C@@H](C(=O)O)[C@H](C(=O)O)C1", "values": [{"measurement": "EC50", "setting": "[1]", "result": 9, "unit": "µM"}]}, {"smiles": "N[C@@]1(C(=O)O)C[C@H](C(=O)O)[C@H](C(=O)O)C1", "values": [{"measurement": "EC50", "setting": "[1]", "result": 7, "unit": "µM"}]}, {"smiles": "NC1(C(=O)O)C=C(P(=O)(O)O)CC1", "note": "(stereo unspecified)", "values": [{"measurement": "EC50", "setting": "[2]", "result": "> 300", "unit": "µM"}, {"measurement": "EC50", "setting": "[3]", "result": "> 30", "unit": "µM"}, {"measurement": "IC50", "setting": "[3]", "result": "> 100", "unit": "µM"}, {"measurement": "IC50", "setting": "[4]", "result": "> 100", "unit": "µM"}, {"measurement": "EC50", "setting": "[5]", "result": "> 30", "unit": "µM"}, {"measurement": "IC50", "setting": "[6]", "result": "> 200", "unit": "µM"}]}, {"smiles": "NC1(C(=O)O)CC=C(P(=O)(O)O)C1", "note": "(stereo unspecified)", "values": [{"measurement": "IC50", "setting": "[3]", "result": "> 100", "unit": "µM"}, {"measurement": "EC50", "setting": "[7]", "result": 17, "unit": "µM"}, {"measurement": "IC50", "setting": "[4]", "result": "> 100", "unit": "µM"}, {"measurement": "EC50", "setting": "[8]", "result": "> 300", "unit": "µM"}, {"measurement": "IC50", "setting": "[9]", "result": "> 300", "unit": "µM"}, {"measurement": "EC50", "setting": "[10]", "result": "~30", "unit": "µM"}]}, {"smiles": "N[C@@]1(C(=O)O)CCC(P(=O)(O)O)C1", "note": "(single isomer, unassigned)", "values": [{"measurement": "EC50", "setting": "[1]", "result": 27, "unit": "µM"}]}]}
